Data: ChEMBL document CHEMBL4513216, “Probing the Open Global Health Chemical Diversity Library for Multistage-Active Starting Points for Next-Generation Antimalarials” (ACS Infect Dis, 2020)

Experiment: Toxicity liver stage against HepG2, at 10uM
Format: cell-based
Parameters: test concentration 10 uM, cell line HepG2-A16-CD81EGFP
Conditions: human, HepG2-A16-CD81EGFP cells; read-out: INHIBITION
In short: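 Uninfected HepG2-A16-CD81EGFP cells, 3 × 10^3 per well, 1536-well, plated on prespotted compound at 10 μM final, parasite-free screening media added to match infected plates; puromycin 10 μM positive, DMSO 0.5% negative; run in parallel with 48 h PbLuc assay at 37 °C, 5% CO2; viability by CellTiter-Glo luminescence, normalized to controls.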

| SMILES | cytotoxicity at 10 µM [%] |
| --- | --- |
| OCCc1cc(CC2(NCc3ccc(C(F)(F)F)cc3)COC2)no1 | -4.41 |
| c1cncc(O[C@H]2COCCN(Cc3c[nH]c4ccccc34)C2)c1 | 0.208 |
| Cc1[nH]c2nc(CNc3cccc(Cl)c3)nn2c(=O)c1C | 0.0924 |
| CC(C)NC(=O)N(Cc1cc(O)nc2ccccc12)C(C)C | 0.266 |
| O=C(NCCc1cccc(F)c1)C1(n2cnnn2)CCCCC1 | 1.04 |
| CC(C)OCCCNC(=O)C1CC(=O)N(c2n[nH]c3cccc(F)c23)C1 (stereo not given) | -4.73 |
| Cc1ncn(CCNC(=O)Nc2ccccc2)c(=O)c1C | -4.39 |
| O=C(COc1ccc(-n2cccn2)nn1)NC1CCCCC1 | -1.03 |
| Cn1nccc1-c1nc2c(cc1C(=O)O)CCN(CC1CC1)CC2 | -119 |
| CC(=O)N1CCO[C@@H]2CN(S(=O)(=O)c3ccccc3F)C[C@@H]2C1 | 12.6 |
| COCC1c2nnn(C)c2CCN1C(=O)Cc1ccc2c(c1)OCO2 (stereo not given) | 9.46 |
| O=C(NCC1CC1)[C@@H]1C[C@@H]2CCN(Cc3ccoc3)C[C@@H]2O1 | -2.65 |
| CCN1C[C@@H]2CN(C(=O)c3ccsc3)C[C@@H]2C1=O | -6.57 |
| O=C1CC(c2ccc(C(=O)O)cc2)c2ncn(-c3ccc(F)cc3)c2N1 (stereo not given) | -3.67 |
| CC(=O)N1CCN(C(=O)c2sc(-c3ccccc3F)nc2C)CC1 | -3.3 |
| O=C(Cn1cc(-c2ccccc2)ncc1=O)NC1CCCCC1 | -8.03 |
| CC(=O)c1c(O)n(C)c2ccc(C)cc12 | 8.58 |
| Cc1ccc(-c2csc(N)c2C#N)cc1 | -1.61 |
| Cc1ccc(C(=O)Nc2c(C(=O)N(C)C)nn(C)c2C)cc1 | 5.59 |
| Cc1nc(NCc2ccc(F)cc2)cc(C(=O)N2CCOCC2)n1 | -9.14 |
| CCCNC(=O)c1cnc(N(C)C)nc1COC | 3.17 |
| Cc1ccccc1C(=O)N1CCOC(c2ncc(CN(C)C)[nH]2)C1 (stereo not given) | 0.53 |

| SMILES | cytotoxicity at 10 µM [%] |
| --- | --- |
| Oc1cc(-c2ccsc2)nc(C2CCN(Cc3cccnc3)CC2)n1 | 2.95 |
| O[C@@H]1CN(Cc2cnccn2)C[C@H]1Oc1ccccc1 | -29.5 |
| Cc1ccnc(C2CCN(S(=O)(=O)c3cn(C)cn3)CC2)n1 | 3.24 |
| CCc1ccccc1Nc1noc2c1CN(C(=O)CNC(C)=O)CC2 | -20.1 |
| Cc1nc(C2CCCN2C(=O)Cc2ccc(F)cc2)nc(O)c1C (stereo not given) | -30.4 |
| CC(C)CC(=O)Nc1ccccc1Oc1ccsc1C(=O)O | 6.2 |
| CC(=O)NC(Cc1c[nH]c2cc(F)ccc12)C(=O)Nc1nncs1 (stereo not given) | 1.22 |
| CCOC(=O)NCC(=O)Nc1nc2ccccc2n1C(C)(C)C | -4.62 |
| CN(C)S(=O)(=O)N(C)C(c1cccnc1)c1ccc(F)c(F)c1 (stereo not given) | -3.53 |
| CC(NC(=O)c1ccoc1)C(=O)N(C)Cc1ccc(O)cc1 (stereo not given) | -3.59 |
| COc1ccccc1CN1CCCC(n2cccn2)C1 (stereo not given) | 2 |
| Cc1noc(CN(Cc2ccc3c(c2)OCCO3)Cc2ccco2)n1 | -10.8 |
| CC(C)CN(CC(O)c1ccccc1)C(=O)Nc1nccs1 (stereo not given) | -1.96 |
| Cn1ccc(C(=O)Nc2cccc(-c3ccc4c(c3)CCO4)n2)cc1=O | -1.26 |
| CCN(CCCNC(=O)Nc1ccccc1C(C)C)S(C)(=O)=O | -0.132 |
| COc1ccccc1CNC(=O)N1CCCC(CO)C1 (stereo not given) | 0.91 |
| O=C(NCCc1cccnc1)NCCc1cccs1 | -1.51 |
| Cc1cc(OCCC(=O)Nc2cccc(F)c2)nnc1C | -2.32 |
| CC(NC(=O)NCC(C)(C)O)c1ccc(-c2cncnc2)cc1 (stereo not given) | 6.27 |
| O=C(CN1C=Nc2ccccc2S1(=O)=O)NC1CCCCC1 | 4.75 |
| CC(C)C(C(=O)NCC1CC1)n1cnc2cc(F)c(F)cc21 (stereo not given) | 3.26 |
| Cc1occc1C(=O)NCC(=O)NCCOc1cccc(Cl)c1 | 0.0264 |

| SMILES | cytotoxicity at 10 µM [%] |
| --- | --- |
| COc1c(CNCc2cccnc2OC(C)C)c(C(C)C)nn1C | 11.1 |
| O=C(NC1CCCCC1)NC1CCCc2c1cnn2CCO (stereo not given) | 8.39 |
| COc1ccc(CNC(=O)CNc2cc3c(cc2Cl)OCCO3)cc1 | -0.238 |
| CC(C)(C)OC(=O)N1CCC(C(=O)NCc2ccccc2)C1 (stereo not given) | 17.7 |
| CCN1CC(C(=O)NC(C)(C)C(=O)OC)CC1=O (stereo not given) | -143 |
| CCN(CC)Cc1ccccc1NC(=O)N(C)Cc1ccccc1O | -1.57 |
| NC(=O)C(Nc1cccc(CO)c1)c1ccc(Br)cc1 (stereo not given) | 9.17 |
| CCN1CCN(C(=O)c2c[nH]c(C(C)C)n2)c2ccccc21 | 11.2 |
| CN(Cc1nc2ccccc2c(=O)[nH]1)C1CC(=O)N(C2CC2)C1=O (stereo not given) | 4.09 |
| Cc1ccc(F)c(S(=O)(=O)NCc2cccc(N3CCOC3=O)c2)c1 | 9.62 |
| CC1CCN(c2ccc(CNC(=O)NCCn3ccnc3)cn2)CC1 | -9.48 |
| N#CCc1ccc(OCC(=O)NS(=O)(=O)c2ccc(Br)s2)cc1 | -5.46 |
| Cc1cc(NS(=O)(=O)CC2CCCCO2)ccc1F (stereo not given) | -11.7 |
| CCOc1cccc(CSC(C)c2nc(C)no2)n1 (stereo not given) | -22.6 |
| N#Cc1c(F)cccc1NCCCOCC1CCOCC1 | -1.25 |
| CC(C)(C(=O)NCc1n[nH]c(=O)[nH]1)c1ccc(F)cc1 | 7.52 |
| Cc1cccnc1NC(=O)C1CCCN1Cc1ccccc1 (stereo not given) | 10.2 |
| Cc1ccc(S(=O)(=O)N2CCC3(CC(C(=O)NCC(C)C)=NO3)C2)cc1 (stereo not given) | -0.819 |
| Cn1cc(-c2cnc(N3CCOCC3)nc2)cc1C(=O)N1CCOCC1 | 9.8 |
| N#Cc1c(N)nc2c(c1-c1cnc(N3CCCC3)nc1)COCC2 | 10.5 |
| CCN1CC(CN(C)Cc2nc(-c3cccc(C)c3)oc2C)CC1=O (stereo not given) | -9.8 |
| O=C(O)c1cccc(C2CCCN(S(=O)(=O)C3CC3)C2)c1 (stereo not given) | 3.24 |

| SMILES | cytotoxicity at 10 µM [%] |
| --- | --- |
| COc1ccccc1OCCCn1c(C)c(C)oc1=O | 0.129 |
| O=C(c1ccc(Cl)cc1)N1CCC2(CC1)C(=O)Nc1ccccc12 | -145 |
| c1ccc(SCCN2CCN(CCn3cncn3)CC2)cc1 | -2.88 |
| CCc1nc(C)c(-c2nccn2CC2CCCCO2)[nH]1 (stereo not given) | 3.98 |
| Cn1ncnc1-c1ccnc(NCc2ccccn2)n1 | -2.46 |
| CCC[C@H]1CN(S(C)(=O)=O)C[C@@H]1NC(=O)CCCn1ccnc1 | 4.47 |
| Cc1cc(CN2CCC(CNC(=O)c3ccc(C#N)cc3)C2)[nH]n1 (stereo not given) | -138 |
| COc1cc(-c2nc(C3CC3)nn2-c2ccnc(C)c2)nc(OC)n1 | 2.64 |
| Cc1nccn1C1(C(=O)O)CCN(Cc2ccc3c(c2)OCCO3)CC1 | -1.53 |
| CCC[C@@H]1CN(Cc2c[nH]c(CC3CCCC3)n2)C[C@H]1C(=O)O | 4.86 |
| CCn1c(N)nc2cc(C(=O)N(C)Cc3cc(C(C)(C)C)n[nH]3)cnc21 | 4.53 |
| Cc1csc2c(N3CCNC(C(=O)N4CCCC4)C3)ncnc12 (stereo not given) | -5.6 |
| O=C(CC(F)(F)F)N1CCc2[nH]nc(-c3ccc4c(c3)OCO4)c2C1 | -149 |
| Fc1ccc(NC2CCCN(Cc3ccncc3)C2)cc1 (stereo not given) | 3.58 |
| CN(CCc1cn[nH]c1)C(=O)C1CC(=O)N(Cc2cccnc2)C1 (stereo not given) | -0.812 |
| COc1cccc2c1OCC(CNC(=O)CCCN1CCOCC1)C2 (stereo not given) | 16.6 |
| COc1ccccc1[C@@H]1CN(C(=O)c2csc(C)n2)C[C@H]1C(=O)O | 4.98 |
| CCCn1ncc2c(C(=O)Nc3cnn(CC)c3C)cc(C3CC3)nc21 | -0.842 |
| Cc1nc(CN2CCCC(NCc3cnn(C)c3)C2)no1 (stereo not given) | -2.53 |
| CC(C)Cc1cc(NC(=O)c2cccnc2)n(C)n1 | -7.09 |
| O=C(NCc1ccc(Cl)s1)NCc1nnc2n1CCCCC2 | -2.06 |
| CCc1ncc2c(n1)CN(Cc1nc(-c3cccnc3)no1)CC2 | -1.62 |

| SMILES | cytotoxicity at 10 µM [%] |
| --- | --- |
| CCn1cc(NC(=O)C2CCN(CC(=O)NC3CCCC3)CC2)cn1 | -6.52 |
| Cc1nc(C)n(CC2CCCN(c3ccc(C#N)cn3)C2)n1 (stereo not given) | -9.67 |
| Cc1cc(C2CCCN2Cc2cc(=O)n(C)c(=O)n2C)no1 (stereo not given) | -20.6 |
| CC(C)c1noc(CN2CCN(CCO)CC2)n1 | -5.57 |
| COc1ccc(OCCC(=O)N2CCCC2Cn2cccn2)cc1 (stereo not given) | -39 |
| CCc1csc(C2CCCN(C(=O)c3ccc4[nH]nnc4c3)C2)n1 (stereo not given) | -17.1 |
| CN(Cc1ccco1)C(=O)CN1CCCC1Cn1cccn1 (stereo not given) | 1.55 |
| CCn1cnnc1CNC(=O)c1cc(Cl)ccc1OC | 5.87 |
| CC(=O)N1CCCN(C(=O)NCCc2ccc(Cl)s2)CC1 | -2.24 |
| c1coc(-c2noc(CN3CC(n4cccn4)C3)n2)c1 | 2.96 |
| O=C(Nc1cccnc1)[C@@H]1COC[C@H]2CN(C3CCCC3)C[C@H]21 | 5.74 |
| CCOCc1cnc2n1CCN(Cc1cccs1)C2C (stereo not given) | 11.3 |
| Cc1cccc(CN2C[C@@H](NC(=O)C3CC3)[C@H]3OCCC[C@H]32)n1 | 7.8 |
| CC(=O)N1CC[C@@H]2CN(Cc3ccncc3)S(=O)(=O)[C@@H]2CC1 | 5.07 |
| c1ncn(Cc2cn3c(n2)CN(CC2CCCCC2)CC3)n1 | -123 |
| O=C(c1cocn1)N1CC[C@H]2OCC[C@@]2(COc2ncccc2F)C1 | -127 |
| c1cc(CN2Cc3nccn3CC(Cn3cncn3)C2)ccn1 (stereo not given) | -134 |
| Cc1nc(CN2C[C@@H](NC(=O)C3CCC3)[C@H]3COC[C@H]32)cs1 | 7.58 |
| CN(C)C(=O)COC[C@]12COC[C@H]1CN(Cc1ccccc1)C2 | -5.78 |
| CC(=O)N1C[C@H]2CC[C@@H](C1)N(S(=O)(=O)c1ccc(F)cc1Cl)C2 | -0.756 |
| CCn1cc(-n2cc3nc(N4CCC(O)CC4)[nH]cc-3c2=O)cn1 | 5.01 |
| CC(C)CS(=O)(=O)N1C[C@@H]2C[C@H](C(=O)Nc3cccnc3)[C@H](C1)O2 | -1.55 |
